In ChEMBL document CHEMBL1124060, “2-Ethynylbenzenealkanamines. A new class of calcium entry blockers” (1988):

Legend:
Format in all cases: functional
Cavia porcellus [1] = organism: Cavia porcellus; assay: Concentration needed to elicit a 75% increase beyond control in coronary flow in ''Langendorff'', guinea pig heart (in vitro)
Summary of the method: (§1)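 Isolated Langendorff-perfused guinea pig hearts infused with a range of drug concentrations; force (g), rate (beats/min) and coronary flow (mL/min) recorded. A linear regression of percent-control flow gives C175, the micromolar concentration raising flow to 175% of control, reported only if within the tested range. Raw data analysed by paired t tests.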

Cavia porcellus [2] = organism: Cavia porcellus; assay: Concentration needed to achieve a 75% increase in coronary blood flow in 'Langendorff', guinea pig heart (in vitro negative inotropic activity); summary of the method: as §1
Cavia porcellus [3] = organism: Cavia porcellus; assay: Concentration needed to achieve a 75% increase in coronary blood flow in 'Langendorff', guinea pig heart (in vitro Negative inotropic potency); summary of the method: as §1
Rattus norvegicus [4] = assay: Ability to lower blood pressure in the spontaneously hypertensive rat (SHR) at 3 mg/kg (p.o.); conditions: route oral
Summary of the method: (§2)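 Spontaneously hypertensive rats dosed orally at the stated dose; read-out is the maximum fall in blood pressure (mmHg), with significance shown as P.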

Rattus norvegicus [5] = assay: Ability to lower blood pressure in the spontaneously hypertensive rat (SHR) at 10 mg/kg (p.o.); conditions: route oral; summary of the method: as §2
Rattus norvegicus [6] = assay: Ability to lower blood pressure in the spontaneously hypertensive rat (SHR) at 30 mg/kg (p.o.); conditions: route oral
Summary of the method: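 Spontaneously hypertensive rats were given a single oral dose of the compound. The read-out was the maximum fall in blood pressure, in mmHg, after that dose. A P value for significance was reported with each value.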

Oryctolagus cuniculus [7] = organism: Oryctolagus cuniculus; assay: Inhibition of [Ca2+] influx in response to a stimulus of norepinephrine (NE, 10 uM)
Summary of the method: (§3)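 Test compounds at 10 μM; tension and calcium influx each expressed as % change from control, measured against KCl ([…]) or NE (10 μM) stimulus.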

Oryctolagus cuniculus [8] = organism: Oryctolagus cuniculus; assay: Inhibition of [Ca2+] influx in response to a stimulus of KCL (60 uM); summary of the method: as §3
Oryctolagus cuniculus [9] = organism: Oryctolagus cuniculus; assay: In vitro inhibition of development of isometric tension, in response to norepinephrine (NE, 10 uM) in rabbit aorta; summary of the method: as §3
Oryctolagus cuniculus [10] = organism: Oryctolagus cuniculus; assay: In vitro inhibition of development of isometric tension, in response to KCl (60 uM) in rabbit aorta; summary of the method: as §3

Row | Structure (SMILES) | C175 (Cavia porcellus [1]) | Contractile force, % of control (Cavia porcellus [2]) | P (Ei) (Cavia porcellus [3]) | Max fall in blood pressure (Rattus norvegicus [4]) | Max fall in blood pressure (Rattus norvegicus [5]) | Max fall in blood pressure (Rattus norvegicus [6]) | Change (Oryctolagus cuniculus [7]) | Change (Oryctolagus cuniculus [8]) | Change (Oryctolagus cuniculus [9]) | Change (Oryctolagus cuniculus [10]) | Control (Cavia porcellus [2])
1 | COc1cccc(CCN(C)C(C)Cc2cc(OC)ccc2C#Cc2ccccc2)c1 (configuration not stated) | 0.0035 µM | 95% | 0.21 | 67 mmHg |  |  |  |  |  |  | 
2 | COc1ccc(C#Cc2ccc(C#N)cc2)c(CC(C)N(C)CCc2ccc(OC)c(OC)c2)c1 (configuration not stated) | 0.45 µM | 75% | <0.05 |  | 27 mmHg |  |  |  |  |  | 
3 | COc1ccc(C#CCCc2ccccc2)c(CCCN(C)CCc2ccc(OC)c(OC)c2)c1 | 1.25 µM | 100% | >0.5 |  | 12 mmHg |  |  |  |  |  | 
4 | CCC#Cc1ccc(OC)cc1CCCN(C)CCc1ccc(OC)c(OC)c1 | 1 µM | 80% | <0.05 |  | 24 mmHg |  |  |  |  |  | 
5 | COc1ccc(C#Cc2ccccc2)c(CC(C)N(C)CCCCc2ccccc2)c1 (configuration not stated) | 2.75 µM | 90% | >0.05 |  |  | 74 mmHg |  |  |  |  | 
6 | COc1ccc(C#Cc2ccc(C(F)(F)F)cc2)c(CC(C)N(C)CCc2ccc(OC)c(OC)c2)c1 (configuration not stated) | 2 µM | 90% | >0.5 |  |  | 49 mmHg |  |  |  |  | 
7 | COc1ccc(C#Cc2ccccc2)c(CC(C)NCCc2ccc(Cl)cc2)c1 (configuration not stated) | >3 µM | >25% | <0.05 |  | 39 mmHg |  |  |  |  |  | 
8 | COc1ccc(C#Cc2ccccc2)c(CC(C)NCCc2cccc(Cl)c2Cl)c1 (configuration not stated) | 0.0048 µM | 83% | 0.031 | 45 mmHg |  |  |  |  |  |  | 
9 | COc1ccc(CCN(C)C(C)Cc2ccccc2C#Cc2ccccc2)cc1OC (configuration not stated) | 0.2 µM | 90% | >0.05 |  | 13 mmHg |  |  |  |  |  | 
10 | CCCCCCN(C)C(C)Cc1cc(OC)ccc1C#Cc1ccccc1 (configuration not stated) | >3 µM |  |  |  | 48 mmHg |  |  |  |  |  | 
11 | COc1ccc(C#Cc2ccc(SC)cc2)c(CC(C)N(C)CCc2ccc(OC)c(OC)c2)c1 (configuration not stated) | 0.55 µM | 80% | 0.5 |  |  | 45 mmHg |  |  |  |  | 
12 | COc1ccc(C#Cc2ccc(C(C)C)cc2)c(CC(C)N(C)CCc2ccc(OC)c(OC)c2)c1 (configuration not stated) | 4.04 µM | 34% | <0.001 | 13 mmHg |  |  |  |  |  |  | 
13 | COc1ccc(C#Cc2ccccc2)c(CC(C)N(C)CCc2ccccc2)c1 (configuration not stated) | 0.5 µM | 115% | >0.5 |  | 43 mmHg |  |  |  |  |  | 
14 | COc1ccc(C#Cc2ccc(Cl)cc2)c(CC(C)N(C)CCc2ccc(OC)c(OC)c2)c1 (configuration not stated) | 0.3 µM | 85% | >0.5 |  |  | 46 mmHg |  |  |  |  | 
15 | COc1ccc(C#Cc2ccccc2)c(CC(C)NCCc2ccc([N+](=O)[O-])cc2)c1 (configuration not stated) | >3 µM | >66% | <0.05 Ei |  |  | 66 mmHg |  |  |  |  | 
16 | COc1ccc(C#Cc2ccccc2)c(CC(C)N(C)Cc2ccc(OC)c(OC)c2)c1 (configuration not stated) | 3 µM | 50% | <0.05 |  | 20 mmHg |  |  |  |  |  | 
17 | COc1cccc(CC(C)NCCc2ccc(OC)c(OC)c2)c1 (configuration not stated) | >10 µM |  |  |  |  | 18 mmHg |  |  |  |  | 
18 | COc1ccc(C#Cc2ccccc2)c(CCCN(C)C)c1 | 0.3 µM | 110% | >0.5 |  |  | 22 mmHg |  |  |  |  | 
19 | COc1ccc(C#Cc2ccccc2)c(CC(C)N(C)CCc2cccc(Cl)c2)c1 (configuration not stated) | 0.005 µM | 95% | 0.53 | 64 mmHg |  |  |  |  |  |  | 
20 | COc1ccc(CCN(C)C(C)CCc2cc(F)ccc2C#Cc2ccccc2)cc1OC (configuration not stated) | 0.34 µM | 85% | 0.45 |  |  | 50 mmHg |  |  |  |  | 

Row | Structure (SMILES) | C175 (Cavia porcellus [1]) | Contractile force, % of control (Cavia porcellus [2]) | P (Ei) (Cavia porcellus [3]) | Max fall in blood pressure (Rattus norvegicus [4]) | Max fall in blood pressure (Rattus norvegicus [5]) | Max fall in blood pressure (Rattus norvegicus [6]) | Change (Oryctolagus cuniculus [7]) | Change (Oryctolagus cuniculus [8]) | Change (Oryctolagus cuniculus [9]) | Change (Oryctolagus cuniculus [10]) | Control (Cavia porcellus [2])
21 | COc1ccc(C#Cc2ccccc2)c(CC(C)NCCc2cccc3ccccc23)c1 (configuration not stated) | 0.083 µM | 77% | 0.003 |  |  | 48 mmHg |  |  |  |  | 
22 | COc1cccc(CCNC(C)Cc2cc(OC)ccc2C#Cc2ccccc2)c1 (configuration not stated) | 0.004 µM | 115% | 0.019 |  | 56 mmHg |  |  |  |  |  | 
23 | COc1cc(CCN(C)C(C)Cc2cc(OC)ccc2C#Cc2ccccc2)cc(OC)c1 (configuration not stated) | 0.0025 µM | 100% | 0.5 | 66 mmHg |  |  | -10% | -41% | -22% | -68% | 
24 | COc1ccc(C#Cc2ccc(F)cc2)c(CC(C)N(C)CCc2ccc(OC)c(OC)c2)c1 (configuration not stated) | 0.0013 µM | 78% | 0.003 | 43 mmHg |  |  |  |  |  |  | 
25 | CCCCN(CCc1ccc(OC)c(OC)c1)C(C)Cc1cc(OC)ccc1C#Cc1ccccc1 (configuration not stated) | >3 µM |  |  |  |  | 49 mmHg |  |  |  |  | 
26 | COc1ccc(C#Cc2ccccc2)c(CC(C)N(C)CCCc2ccccc2)c1 (configuration not stated) | 2.5 µM | 95% | >0.5 |  |  | 52 mmHg |  |  |  |  | 
27 | COc1ccc(C#Cc2ccccc2)c(CC(C)N(C)CCc2cccc3ccccc23)c1 (configuration not stated) | 0.19 µM | 61% | 0.005 |  |  |  |  |  |  |  | 
28 | COc1cc(CCN(C)C(C)CCc2cc(OC)ccc2C#Cc2ccccc2)cc(OC)c1 (configuration not stated) | 0.095 µM | 105% | 0.15 |  |  | 42 mmHg |  |  |  |  | 
29 | COc1ccc(C#Cc2ccc(N(C)C)cc2)c(CC(C)N(C)CCc2ccc(OC)c(OC)c2)c1 (configuration not stated) | 0.035 µM | 115% | 0.009 | 69 mmHg |  |  |  |  |  |  | 
30 | COc1ccc(C#Cc2ccccc2)c(CC(C)NCCc2cccc(Cl)c2)c1 (configuration not stated) | 0.03 µM | 85% | 0.007 | 52 mmHg |  |  |  |  |  |  | 
31 | COc1ccc(C#Cc2ccccc2)c(CC(C)N(C)CCc2cccc(Cl)c2Cl)c1 (configuration not stated) | 0.015 µM | 58% | 0.007 | 111 mmHg |  |  |  |  |  |  | 
32 | COc1ccc(C#Cc2ccccc2)c(CCC(C)N(C)CCc2ccc(OC)c(OC)c2)c1 (configuration not stated) | 0.025 µM | 135% | 0.055 |  |  | 40 mmHg | -34% | -42% | -47% | -71% | 
33 | COc1ccc(C#Cc2ccccc2)c(CC(C)NCCc2ccc(Cl)c(Cl)c2)c1 (configuration not stated) | 0.006 µM | 115% | 0.205 | 43 mmHg |  |  | -23% | -21% | -5% | -20% | 
34 | COc1ccc(C#Cc2ccccc2)c(CC(C)NCCc2ccc(OC)c(OC)c2)c1 (configuration not stated) | 0.027 µM | 95% | >0.5 | 37 mmHg |  |  | -27% | -46% | -45% | -68% | 
35 | COc1ccc(C#Cc2ccccc2)c(CCC(C)NCCc2ccc(OC)c(OC)c2)c1 (configuration not stated) | 0.07 µM | 123% | 0.001 |  |  | 20 mmHg |  |  |  |  | 
36 | COc1cc(CCNC(C)CCc2cc(OC)ccc2C#Cc2ccccc2)cc(OC)c1 (configuration not stated) | 2.1 µM | 87% | 0.045 |  |  | 34 mmHg |  |  |  |  | 
37 | COc1ccc(C#Cc2ccccc2)c(CCN(C)C)c1 | 3 µM |  | >0.05 |  |  | 18 mmHg |  |  |  |  | 90%
38 | COc1ccc([C@@H]2Sc3ccccc3N(CCN(C)C)C(=O)[C@@H]2OC(C)=O)cc1 [DILTIAZEM] | 0.18 µM | 90% | >0.05 |  |  | 48 mmHg | -37% | -18% | -8% | -84% | 
39 | COC(=O)C1=C(C)NC(C)=C(C(=O)OC)C1c1ccccc1[N+](=O)[O-] [NIFEDIPINE] | 0.013 µM | 85% | 0.014 |  | 52 mmHg |  |  |  |  |  | 
40 | COc1ccc(CCN(C)CCCC(C#N)(c2ccc(OC)c(OC)c2)C(C)C)cc1OC (configuration not stated) [VERAPAMIL] | 0.1 µM | 35% | <0.001 |  |  | 67 mmHg | -22% | -30% | -18% | -89% | 
